Published values collected from several papers.
Protocols differ between the studies behind these lines.
Target: Megakaryocyte-associated tyrosine-protein kinase (MATK, Homo sapiens, UniProt P42679)
Sequence (P42679 1-507, as in one of the studies): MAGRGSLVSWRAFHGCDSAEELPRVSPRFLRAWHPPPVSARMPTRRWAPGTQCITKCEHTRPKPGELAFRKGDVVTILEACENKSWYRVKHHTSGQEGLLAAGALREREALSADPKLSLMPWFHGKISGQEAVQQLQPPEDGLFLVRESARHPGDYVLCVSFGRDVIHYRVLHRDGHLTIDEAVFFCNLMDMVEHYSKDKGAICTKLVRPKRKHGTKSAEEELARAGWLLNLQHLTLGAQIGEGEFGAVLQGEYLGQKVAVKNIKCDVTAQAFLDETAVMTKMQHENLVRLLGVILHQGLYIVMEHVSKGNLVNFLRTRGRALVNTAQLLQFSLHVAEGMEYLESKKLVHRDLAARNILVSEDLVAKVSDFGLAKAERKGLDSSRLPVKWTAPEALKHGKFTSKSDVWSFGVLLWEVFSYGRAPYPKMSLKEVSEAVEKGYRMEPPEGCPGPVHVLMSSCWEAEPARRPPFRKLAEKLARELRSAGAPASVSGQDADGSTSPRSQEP

SMILES	test	setting	quantity	result
CCOCCn1cc(C(=O)Nc2ccc(-n3nc(-c4cccnc4)cc3C(F)(F)F)cn2)ccc1=O	cell-free assay, competition with immobilised ligand	1 µM	remaining binding	90%
Nc1ncnc2occ(-c3ccc(NC(=O)Nc4cc(C(F)(F)F)ccc4F)cc3)c12	cell-free assay, inhibitor	20 µM	remaining signal	13%
O=C(Nc1cnn(-c2csc(C(=O)NC3COC3)c2)c1)Nc1ccccc1Cl	enzyme activity, inhibitor	5 µM	remaining activity	99.7%
COc1cc2ncnc(Nc3ccc(Oc4ccccc4)c(C)c3C)c2cc1OC	enzyme activity, inhibitor	1 µM	inhibition	-2%
O=C1NC(=O)c2cc(Nc3ccc(F)cc3)c(Nc3ccc(F)cc3)cc21	cell-free assay	0.5 µM	remaining signal	93.5%
CC(C)(C)c1nc(-c2cccc(NS(=O)(=O)c3c(F)cccc3F)c2F)c(-c2ccnc(N)n2)s1	enzyme activity, inhibitor, radiometric	1 µM	remaining activity	90%
CC1=C(C#N)C(c2ccc3c(c2)c(NC(=O)c2ccccc2C)nn3C)C(C#N)=C(C)N1	cell-free assay, competition with immobilised ligand	1 µM	remaining binding	79%
CCCS(=O)(=O)Nc1ccc(F)c(C(=O)c2c[nH]c3ncc(-c4ccc(Cl)cc4)cc23)c1F	enzyme activity, inhibitor	1 µM	inhibition	< 20%
CN(C)C(=O)Cn1cc(-c2nc([C@@](C)(c3ccc(-c4cnc(N)nc4)cc3)C3CC3)no2)cn1	cell-free assay, competition with immobilised ligand	1 µM	remaining binding	77%
Cc1cnn2ncc(-c3ccnc(N(C)C)n3)c2c1	binding	1 µM	remaining binding	100%
O=c1nc(-c2ccccn2)sc2ccccc12	binding, competition with immobilised ligand	1 µM	remaining binding	100%
O=C1Nc2ccc(Cl)cc2C1=Cc1cc(Cl)c(O)c(Cl)c1	cell-free assay	0.5 µM	remaining signal	82.2%
